High-throughput results from PubChem.
NTR1 agonist: agonists of human neurotensin receptor NTR1; NTR1-U2OS beta-arrestin-GFP spot imaging, agonist mode; activation, % at 20 µM; 0.17% of 330,000 active; AID 493036;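 active = activation at or above 40% of the spot to cytoplasm intensity ratio, with at least 20 cells analyzed; inconclusive = wells under 20 cells, flagged as cytotoxic or low count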;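 also: 0% = DMSO without peptide and 100% = 100 nM NTR1 peptide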
Target sequence (P30989 whole entry, looked up): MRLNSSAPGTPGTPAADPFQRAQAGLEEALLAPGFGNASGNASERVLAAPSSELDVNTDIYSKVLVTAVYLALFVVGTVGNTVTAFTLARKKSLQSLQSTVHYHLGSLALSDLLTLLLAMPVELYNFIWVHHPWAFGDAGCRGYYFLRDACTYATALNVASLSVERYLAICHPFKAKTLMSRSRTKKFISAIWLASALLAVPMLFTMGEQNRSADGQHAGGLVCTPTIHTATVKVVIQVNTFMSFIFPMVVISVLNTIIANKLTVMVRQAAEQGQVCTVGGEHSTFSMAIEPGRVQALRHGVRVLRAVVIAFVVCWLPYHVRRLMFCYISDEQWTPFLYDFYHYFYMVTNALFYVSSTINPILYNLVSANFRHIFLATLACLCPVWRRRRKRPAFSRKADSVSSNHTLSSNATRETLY
MC4R antagonist: antagonists of human melanocortin 4 receptor (MC4R). AID 540295. inhibition, % at 6.5 µM. 0.48% of 360,000 active. MC4R-expressing cells, MTII-stimulated cAMP, LANCE TR-FRET;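 active = inhibition above its plate's cutoff, the mean of tested wells on that plate plus 3 SD, cut at about 29% in these data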;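 also: 0% = Melanotan II alone and 100% = Melanotan II plus saturating MCL0020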
Target sequence (P32245 whole entry, looked up): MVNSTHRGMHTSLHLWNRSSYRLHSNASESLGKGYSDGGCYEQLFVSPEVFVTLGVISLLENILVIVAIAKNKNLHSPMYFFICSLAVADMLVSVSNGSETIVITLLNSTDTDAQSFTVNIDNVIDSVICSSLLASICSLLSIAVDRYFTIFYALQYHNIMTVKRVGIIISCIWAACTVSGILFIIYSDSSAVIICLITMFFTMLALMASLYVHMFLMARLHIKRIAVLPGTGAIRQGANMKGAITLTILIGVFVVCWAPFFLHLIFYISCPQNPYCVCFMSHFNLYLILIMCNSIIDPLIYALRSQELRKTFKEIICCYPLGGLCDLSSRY
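Assay system: U2OS cells stably expressing human melanocortin 4 receptor (MC4R) / Dosing: 6.5 µM / Timing: compound 30 min, challenge 1 h, detection 1 h / Measured by: Eu-cAMP/anti-cAMP TR-FRET, emission 671 nm / Replicates: singlicate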
MC4R ag barr: human MC4R agonism via beta-arrestin; U2OS MC4R beta-arrestin complementation, luminescence; percent of melanotan II response, DMSO zero; activation, % at 8.9 µM; P32245; AID 540308; 0.98% of 360,000 active;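 active = activation above a per-plate cutoff, the mean activation of sample wells on that plate plus 3 SD, cut at about 8% in these data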
AI-2 QS mod: Vibrio harveyi AI-2 quorum sensing modulation; 0.4% of 300,000 active; activity change, % at 7.5 µM; Vibrio harveyi JMH597 AI-2 luminescence/OD600 ratio, 9 h; stronger effect = lower value; strain lacks LuxN and CqsS sensors; 0 = neutral-control median; in the data active = activity change below about -75%, passing the limit was not always enough; inconclusive = no clear call, values can overlap the other calls;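 also: luminescence divided by OD600 gain over 9 h not by final OD600 alone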
JMH597 growth: retest: blocks Vibrio harveyi JMH597 growth; shares compounds with AI-2 QS mod; OD600 absorbance, 9 h; lacks LuxN and CqsS sensors; growth inhibition, % at 7.5 µM; 1% of 750 active; AID 2726;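 active = every replicate shows growth inhibition above 50%; inconclusive = at least half, but not all, replicates pass that cutoff; inactive = fewer than half of replicates pass it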
BB721 const-QS lum: retest counter-screen: lowers luminescence of constitutive-QS Vibrio harveyi BB721; shares compounds with AI-2 QS mod; AID 2727; 95% of 750 active; inhibition, % at 7.5 µM; 9 h;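 active = inhibition above about 80% in every replicate, not just on average, limit read from the data; inconclusive = at least half of replicates past the limit, but not all; inactive = fewer than half of replicates past the limit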
BB721 growth rt: retest: inhibitors of Vibrio harveyi BB721 growth; shares compounds with AI-2 QS mod; OD600 absorbance, 9 h; growth inhibition, % at 7.5 µM; 3% of 750 active;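 active = every replicate shows growth inhibition above 50%; inconclusive = at least half but not all replicates above 50% inhibition; inactive = under half of replicates above 50% inhibition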
JMH597 AI-2 mod: Vibrio harveyi AI-2 signaling luminescence modulation – JMH597 strain, confirmation | shares compounds with AI-2 QS mod | Vibrio harveyi JMH597 AI-2 quorum sensing luminescence, 9 h; luxN and CqsS knockout, AI-2 only | 97% of 750 active | inhibition, % at 7.5 µM;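 active = every replicate shows more than 75% inhibition of signal versus neutral control wells; inconclusive = half to three quarters of replicates exceed 75% inhibition; inactive = fewer than half of replicates exceed 75% inhibition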
* = called active by the depositor; u = inconclusive; x = no result shown. Compounds with a hit are over-represented: about 1.8% of the library has one in this group of screens.

SMILES	NTR1 agonist	MC4R antagonist	MC4R ag barr	AI-2 QS mod	JMH597 growth	BB721 const-QS lum	BB721 growth rt	JMH597 AI-2 mod
CCc1ccc(CCC(=O)Nc2ccc(Br)cc2)o1	1.6	1.3	2.6	-91.4*	-19.7	95.0*	-26.1	97.1*
CC(C)CC(=O)Nc1ccnn1C1CCN(C(=O)c2ccc(F)cc2Cl)CC1	2.7	0.8	-3.1	19.2	x	x	x	x
COc1ccc(C(=O)COC(=O)C2CCCN2C(=O)C23CC4CC(CC(C4)C2)C3)cc1 (stereo not given)	0.9	1.6	-0.6	25.8	x	x	x	x
Cc1ccc(CCC(=O)Nc2ccc(N(C)C)cc2)o1	-0.8	7.2	-1.2	x	x	x	x	x
Cc1nnc(N2CCCC(C(=O)Nc3cc(F)ccc3F)C2)c2nn(-c3ccccc3)c(C)c12 (stereo not given)	34.8	24.3	2.3	21.2	x	x	x	x
Cc1ccc(NC(=O)CCOc2ccccc2C)cc1C	2.0	6.2	0.1	-78.3*	39.1	91.7*	30.8	93.4*
COc1ccc(/C=N/Nc2nc(-c3cccc(S(=O)(=O)N4CCCC4)c3)cs2)cc1OC	-0.1	7.6	0.8	38.5	x	x	x	x
O=C(O)c1cc(NC(=O)c2ccc(Cl)c([N+](=O)[O-])c2)cc(C(=O)O)c1	1.6	5.0	-3.4	37.8	x	x	x	x
Cc1cc(C(=O)Nn2cnc3ccccc3c2=O)ccc1[N+](=O)[O-]	-0.9	4.5	-0.9	-85.5*	24.4	94.8*	11.3	96.6*
COc1ccccc1CNC(=O)c1ccc(S(=O)(=O)N(C)C)cc1	-1.1	8.2	-2.4	-79.6*	-5.1	84.5*	0.1	90.0*
Cc1cc(-c2ccccc2)nc2cc(C(=O)OC(C)C)nn12	1.4	-0.9	-0.7	32.5	x	x	x	x
COc1ccc(/C=C/C(=O)c2ccc(O)cc2)cc1	0.3	-0.4	0.0	-92.9*	22.0	97.1*	5.6	97.4*
COc1ccccc1NC(=O)c1ccccc1N(Cc1ccccc1)S(C)(=O)=O	-1.3	5.4	0.5	-23.6	x	x	x	x
C=CCNC(=O)C1CCN(S(=O)(=O)c2ccc3ccccc3c2)CC1	0.9	9.8	-0.8	-80.9*	5.3	59.3	-27.8	98.9*
O=C1CC(=O)N(CCNc2ncc(C(F)(F)F)cc2Cl)C(=O)N1	-1.2	-6.0	0.8	34.4	x	x	x	x
O=C(CSc1ccc(Cl)cc1)Nc1cc(-c2nc3ncccc3o2)ccc1Cl	13.9	x	x	15.1	x	x	x	x
O=C(Nc1ccc(S(=O)(=O)N2CCOCC2)cc1)C1COc2ccccc2O1 (stereo not given)	-0.2	-3.1	-1.4	-0.8	x	x	x	x
O=C1COc2ccc(C(=O)COC(=O)/C=C/c3ccc(Br)o3)cc2N1	5.8	8.1	8.1	-95.8*	11.8	98.8*	1.5	99.3*
O=C(N/N=C/c1ccccc1)c1ccco1	-0.5	4.8	2.3	7.0	x	x	x	x
O=C(CC1C[C@H](C(=O)N2CCOCC2)[C@@]2(CCC3CCCC3)c3[nH]c4ccccc4c3CCN2C1=O)NCC12CC3CC(CC(C3)C1)C2 (stereo not given in full)	1.4	2.8	-3.2	x	x	x	x	x
CCOc1ccc(NC(=O)CN2C(=O)CSC(C)C2=O)cc1 (stereo not given)	1.8	-2.4	-1.6	-78.3*	16.4	91.3*	9.6	93.3*
CC(C(=O)c1ccccc1)[n+]1cccc(Br)c1 (stereo not given)	-0.2	14.2	-0.3	5.5	x	x	x	x
CSc1ccc(C2N=C(c3ccccc3)NO2)cc1 (stereo not given)	-0.3	12.1	2.3	-85.2*	31.4	95.4*	13.5	96.3*
Cc1ccc2c(c1)cc(C(=O)NCc1ccccc1)n2C	-1.8	-5.6	1.1	-10.8	x	x	x	x
Nc1nc2c(c(=O)[nH]1)C(c1ccccc1)C1=C(N2)c2ccccc2C1=O (stereo not given)	-0.4	0.6	-4.2	20.0	x	x	x	x
SMILES	NTR1 agonist	MC4R antagonist	MC4R ag barr	AI-2 QS mod	JMH597 growth	BB721 const-QS lum	BB721 growth rt	JMH597 AI-2 mod
Cc1ccc(NC(=O)CN(C)C(=O)Cc2ccc(Cl)c(Cl)c2)cc1	2.7	4.6	-0.6	21.8	x	x	x	x
O=C(/C=C/c1ccccc1)NCc1ccc2c(c1)OCO2	-0.3	-4.5	-1.3	-94.0*	-1.8	97.9*	1.6	98.3*
O=C(/C=C/c1cccs1)NCc1ccc2c(c1)OCO2	1.2	8.8	-0.9	-90.3*	-13.6	94.7*	-9.8	95.1*
O=C(Nc1ccc(S(=O)(=O)N2CCCC2)cc1)C1COc2ccccc2O1 (stereo not given)	-1.6	5.3	-0.2	u	23.3	92.8*	-23.0	98.7*
CCOc1ccc(NC(=O)CN2C(=O)NC(C)(c3ccc(OC(F)F)cc3)C2=O)cc1 (stereo not given)	1.2	-0.1	-1.4	-92.6*	41.0	93.9*	56.8*	96.0*
COc1ccc(CNC(=O)Nc2cccc(C)c2)cc1	-0.8	14.1	0.3	-91.9*	11.1	97.2*	27.8	97.5*
CCc1ccc(CCC(=O)Nc2ccc(C(C)=O)cc2)o1	-1.0	-2.6	-0.5	-94.0*	7.7	98.4*	-14.8	99.2*
O=C(Cc1ccc(Br)cc1)Nc1cccc(Cl)c1	-0.9	23.3	3.0	-81.6*	-20.4	87.6*	7.4	87.8*
Nc1ccccc1S(=O)(=O)NCCCCc1ccccc1	3.5	7.0	4.7	-88.5*	-3.7	95.1*	5.1	95.7*
Cc1cccc(C(=O)OCC(=O)N2CCCCCC2)c1	-1.2	6.2	-1.0	x	x	x	x	x
COc1cc(NC(=S)NC(=O)c2ccco2)ccc1NC(=O)C(C)C	-1.1	-9.3	-3.8	26.6	x	x	x	x
Cc1ccc(S(=O)(=O)CC(=O)c2ccc([N+](=O)[O-])cc2)cc1	-1.4	-0.6	-0.4	34.5	x	x	x	x
CCc1ccc(CCC(=O)Nc2ccc(Cl)cc2)o1	0.4	-4.3	-0.8	-89.0*	-6.6	95.6*	-36.0	97.7*
COc1cccc(CNC(=O)CCCN2C(=O)C(c3ccccc3)Oc3cccnc32)c1OC (stereo not given)	-1.1	5.1	-0.4	8.4	x	x	x	x
CCOC(=O)c1sc(NC(=O)COC(=O)c2ccco2)nc1C	-1.3	4.3	1.2	-89.4*	9.7	96.6*	-5.0	98.1*
Cc1cccc(NS(=O)(=O)c2ccc(Oc3ccccc3)cc2)n1	-2.0	0.8	-1.3	-89.3*	25.1	11.1	-19.9	96.4*
Cc1ccc(OCc2nc(-c3cccnc3)no2)cc1C	1.1	4.6	-1.1	-93.8*	2.5	98.2*	2.5	98.7*
CN(C)S(=O)(=O)c1ccc(C(=O)Oc2ccccc2)cc1	-0.3	10.9	-0.5	-79.8*	11.5	90.6*	39.3	93.2*
CC1CCCC(NC(=O)COC(=O)c2cc(=O)[nH]c3ccccc23)C1C (stereo not given)	-0.4	-3.2	-1.6	x	x	x	x	x
O=C(COc1ccc(Br)cc1)Nc1ccc(S(=O)(=O)Nc2ccccn2)cc1	1.4	4.3	-3.5	-86.7*	11.6	94.3*	-21.4	98.3*
